Source: ChEMBL document CHEMBL3232712, “Antineoplastic agents. 595. Structural modifications of betulin and the X-ray crystal structure of an unusual betulin amine dimer” (2014)
Converted amounts (≈) assume the structure as drawn.

Legend:
Type in all cases: functional
P388 = assay: Cytotoxicity against mouse P388 cells after 48 hrs; settings: P388, 48 h, read-out: ED50 (the source's name)
How it was run: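 Murine P388 leukemia cells, counted by Coulter counter, were grown 24 h in Fisher medium with 10% horse serum, then exposed 48 h to serial compound dilutions. Cell numbers were determined with a Coulter particle counter, and ED50 was calculated for growth inhibition.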

[1] = Cytotoxicity against human BxPC3 cells after 48 hrs by SRB assay; settings: BXPC-3, 48 h
How it was run: (§1)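 Human tumour lines in RPMI1640 with 5% fetal bovine serum, trypsinized and counted by hemacytometer, seeded in 96-well plates and allowed 24 h before serial compound dilutions were added. After 48 h exposure, cells were fixed with trichloroacetic acid and stained with sulforhodamine B, and optical density was read. GI50 was taken as the concentration halving net protein increase.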

MCF7 = assay: Cytotoxicity against human MCF7 cells after 48 hrs by SRB assay; settings: MCF7, 48 h; how it was run: as §1
SF-268 = assay: Cytotoxicity against human SF268 cells after 48 hrs by SRB assay; settings: SF-268, 48 h; how it was run: as §1
NCI-H460 = assay: Cytotoxicity against human NCI-H460 cells after 48 hrs by SRB assay; settings: NCI-H460, 48 h; how it was run: as §1
[2] = Cytotoxicity against human KM20L2 cells after 48 hrs by SRB assay; settings: KM-20L2, 48 h; how it was run: as §1
DU-145 = assay: Cytotoxicity against human DU145 cells after 48 hrs by SRB assay; settings: DU-145, 48 h; how it was run: as §1

| SMILES | EC50 (P388) [µg/mL] | GI50 [1] [µg/mL] | GI50 (MCF7) [µg/mL] | GI50 (SF-268) [µg/mL] | GI50 (NCI-H460) [µg/mL] | GI50 [2] [µg/mL] | GI50 (DU-145) [µg/mL] |
| --- | --- | --- | --- | --- | --- | --- | --- |
| C=C(C)[C@@H]1CC[C@]2(COC(C)=O)CC[C@]3(C)[C@H](CC[C@@H]4[C@@]5(C)CCC(=O)C(C)(C)[C@@H]5CC[C@]43C)[C@@H]12 | 0.12 (≈ 0.249 µM) | > 10 | 8 (≈ 16.6 µM) | 10.6 (≈ 22 µM) | 5.2 (≈ 10.8 µM) | 12.7 (≈ 26.3 µM) | > 10 |
| C=C(C)[C@@H]1CC[C@]2(COC(C)=O)CC[C@]3(C)[C@H](CC[C@@H]4[C@@]5(C)CC[C@H](O)C(C)(C)[C@@H]5CC[C@]43C)[C@@H]12 | 0.805 (≈ 1.66 µM) | 4.1 (≈ 8.46 µM) | 3 (≈ 6.19 µM) | 4 (≈ 8.25 µM) | 2.5 (≈ 5.16 µM) | 5 (≈ 10.3 µM) | 7.6 (≈ 15.7 µM) |
| CC1(C)CC[C@]23CC[C@]4(C)[C@H](CC[C@@H]5[C@@]6(C)CC(Br)C(=O)C(C)(C)[C@@H]6CC[C@]54C)[C@H]2[C@H]1OC3 (some centres not stated) | – | 3.1 (≈ 5.97 µM) | 5 (≈ 9.62 µM) | 3.4 (≈ 6.54 µM) | 2.9 (≈ 5.58 µM) | 2.7 (≈ 5.2 µM) | 6.7 (≈ 12.9 µM) |
| CC1(C)CC[C@]23CC[C@]4(C)[C@H](CC[C@@H]5[C@@]6(C)C=C(O)C(=O)C(C)(C)[C@@H]6CC[C@]54C)[C@H]2[C@H]1OC3 | – | > 10 | 7.1 (≈ 15.6 µM) | > 10 | 8.8 (≈ 19.4 µM) | 8 (≈ 17.6 µM) | 9.3 (≈ 20.5 µM) |
| C=C(C)[C@@H]1CC[C@]2(COC(C)=O)CC[C@]3(C)[C@H](CC[C@@H]4[C@@]5(C)C[C@@H](Br)C(=O)C(C)(C)[C@@H]5CC[C@]43C)[C@@H]12 | 0.725 (≈ 1.29 µM) | 3.1 (≈ 5.52 µM) | 4.1 (≈ 7.3 µM) | 10.1 (≈ 18 µM) | 12.8 (≈ 22.8 µM) | 9.6 (≈ 17.1 µM) | 9 (≈ 16 µM) |
| C=C(C)[C@@H]1CC[C@]2(COC(C)=O)CC[C@]3(C)[C@H](CC[C@@H]4[C@@]5(C)C[C@H](Br)C(=O)C(C)(C)[C@@H]5CC[C@]43C)[C@@H]12 | > 10 | 3.4 (≈ 6.05 µM) | 3.2 (≈ 5.7 µM) | 3.4 (≈ 6.05 µM) | 2.8 (≈ 4.99 µM) | 4.4 (≈ 7.83 µM) | 6.1 (≈ 10.9 µM) |
| C=C(C)[C@@H]1CC[C@]2(COC(C)=O)CC[C@]3(C)[C@H](CC[C@@H]4[C@@]5(C)CC(Br)(Br)C(=O)C(C)(C)[C@@H]5CC[C@]43C)[C@@H]12 | 0.391 (≈ 0.61 µM) | 1 (≈ 1.56 µM) | 2.5 (≈ 3.9 µM) | 4.4 (≈ 6.87 µM) | 4.4 (≈ 6.87 µM) | 4.2 (≈ 6.56 µM) | 3.8 (≈ 5.93 µM) |
| C=C(C)[C@@H]1CC[C@]2(COC(C)=O)CC[C@]3(C)[C@H](CC[C@@H]4[C@@]5(C)CC(N=[N+]=[N-])C(=O)C(C)(C)[C@@H]5CC[C@]43C)[C@@H]12 (some centres not stated) | > 10 | 6.6 (≈ 12.6 µM) | 5 (≈ 9.55 µM) | > 10 | 4.4 (≈ 8.4 µM) | 4.2 (≈ 8.02 µM) | 5.7 (≈ 10.9 µM) |
| C=C(C)[C@@H]1CC[C@]2(COC(C)=O)CC[C@]3(C)[C@H](CC[C@@H]4[C@@]5(C)C=C(N)C(=O)C(C)(C)[C@@H]5CC[C@]43C)[C@@H]12 | > 10 | 7.9 (≈ 15.9 µM) | > 10 | > 10 | > 10 | > 10 | > 10 |
| C=C(C)[C@@H]1CC[C@]2(COC(C)=O)CC[C@]3(C)[C@H](CC[C@@H]4[C@@]5(C)C=C(NC6=C[C@]7(C)[C@H]8CC[C@@H]9[C@H]%10[C@H](C(=C)C)CC[C@]%10(COC(C)=O)CC[C@@]9(C)[C@]8(C)CC[C@H]7C(C)(C)C6=O)C(=O)C(C)(C)[C@@H]5CC[C@]43C)[C@@H]12 | > 10 | > 10 | > 10 | > 10 | > 10 | > 10 | > 10 |
| C=C(C)[C@@H]1CC[C@]2(COC(C)=O)CC[C@]3(C)[C@H](CC[C@@H]4[C@@]5(C)CC(=O)C(O)C(C)(C)[C@@H]5CC[C@]43C)[C@@H]12 (some centres not stated) | > 10 | 9.1 (≈ 18.2 µM) | 5.8 (≈ 11.6 µM) | 6.1 (≈ 12.2 µM) | 8 (≈ 16 µM) | 5.9 (≈ 11.8 µM) | > 10 |
| C=C(C)[C@@H]1CC[C@]2(COC(C)=O)CC[C@]3(C)[C@H](CC[C@@H]4[C@@]5(C)CC6=NC(C)(C)N=C6C(C)(C)[C@@H]5CC[C@]43C)[C@@H]12 | – | 14.5 (≈ 27.1 µM) | 11.2 (≈ 20.9 µM) | > 10 | > 10 | > 10 | > 10 |
| C=C(C)[C@@H]1CC[C@]2(CO)CC[C@]3(C)[C@H](CC[C@@H]4[C@@]5(C)CC6=NC(C)(C)N=C6C(C)(C)[C@@H]5CC[C@]43C)[C@@H]12 | – | 1.9 (≈ 3.86 µM) | 2 (≈ 4.06 µM) | 6.9 (≈ 14 µM) | 2.8 (≈ 5.68 µM) | 4.9 (≈ 9.94 µM) | 5.8 (≈ 11.8 µM) |
| CC1(C)CC[C@]23CC[C@]4(C)[C@H](CC[C@@H]5[C@@]6(C)CCC(=O)C(C)(C)[C@@H]6CC[C@]54C)[C@H]2[C@H]1OC3 | – | > 10 | > 10 | > 10 | > 10 | > 10 | > 10 |
| CC1(C)CC[C@]23CC[C@]4(C)[C@H](CC[C@@H]5[C@@]6(C)CC(N=[N+]=[N-])C(=O)C(C)(C)[C@@H]6CC[C@]54C)[C@H]2[C@H]1OC3 (some centres not stated) | – | 3.1 (≈ 6.44 µM) | 4.7 (≈ 9.76 µM) | 8.7 (≈ 18.1 µM) | 3.8 (≈ 7.89 µM) | 7.9 (≈ 16.4 µM) | 4.5 (≈ 9.34 µM) |
| CC1(C)CC[C@]23CC[C@]4(C)[C@H](CC[C@@H]5[C@@]6(C)C=C(N)C(=O)C(C)(C)[C@@H]6CC[C@]54C)[C@H]2[C@H]1OC3 | – | 10.8 (≈ 23.8 µM) | 11.2 (≈ 24.7 µM) | > 10 | > 10 | > 10 | > 10 |
| CC1(C)CC[C@]23CC[C@]4(C)[C@H](CC[C@@H]5[C@@]6(C)C=C(NC7=C[C@]8(C)[C@H]9CC[C@@H]%10[C@H]%11[C@H]%12OC[C@@]%11(CCC%12(C)C)CC[C@@]%10(C)[C@]9(C)CC[C@H]8C(C)(C)C7=O)C(=O)C(C)(C)[C@@H]6CC[C@]54C)[C@H]2[C@H]1OC3 | – | > 10 | > 10 | > 10 | > 10 | > 10 | > 10 |
| C=C(C)[C@@H]1CC[C@]2(C(=O)OC)CC[C@]3(C)[C@H](CC[C@@H]4[C@@]5(C)CC(=O)CC(C)(C)[C@@H]5CC[C@]43C)[C@@H]12 | > 10 | 8.2 (≈ 17.5 µM) | 11.6 (≈ 24.7 µM) | > 10 | 13.1 (≈ 27.9 µM) | > 10 | > 10 |
| C=C(C)[C@@H]1CC[C@]2(C(=O)OC)CC[C@]3(C)[C@H](CC[C@@H]4[C@@]5(C)C=C(N6CCOCC6)C(=O)C(C)(C)[C@@H]5CC[C@]43C)[C@@H]12 | – | 3.9 (≈ 7.07 µM) | 6.1 (≈ 11.1 µM) | > 10 | 4.4 (≈ 7.97 µM) | > 10 | > 10 |
| C=C(C)[C@@H]1CC[C@]2(COC(C)=O)CC[C@]3(C)[C@H](CC[C@@H]4[C@@]5(C)CC[C@H](OC(C)=O)C(C)(C)[C@@H]5CC[C@]43C)[C@@H]12 [BETULIN DIACETATE] | 0.806 | > 10 | > 10 | > 10 | > 10 | > 10 | > 10 |
| C=C(C)[C@@H]1CC[C@]2(CO)CC[C@]3(C)[C@H](CC[C@@H]4[C@@]5(C)CC[C@H](O)C(C)(C)[C@@H]5CC[C@]43C)[C@@H]12 [BETULIN] | – | 9.3 (≈ 21 µM) | > 10 | > 10 | 7.4 (≈ 16.7 µM) | > 10 | > 10 |
